Reference: article PMC7033594 (iScience, 2020)

Experiments:
PLC activity = PLC activity in seedlings after ABA treatment; type: in vivo, Arabidopsis; settings: 50 μM ABA for 24 h
Outline: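 Ten-day-old seedlings grown on MS agar were incubated 24 h in the dark in liquid half-strength MS with or without 50 µM ABA. PLC activity in seedling extracts was measured in triplicate with the EnzCheck direct PLC kit. Fluorescence was normalised to the kit's Bacillus cereus PC-PLC. Groups were compared by one-way ANOVA with Tukey's test.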

[1] = tested on: PI(4,5)P2 biosensor in Arabidopsis suspension cells; test: PI; type: cell-based; settings: 50 µM ABA for 24h
full-length AtTSPO [2] = molecular target: T1, full-length AtTSPO (Arabidopsis thaliana, UniProt O82245); test: Microscale thermophoresis, PI; type: binding
T1 sequence (O82245 1-196): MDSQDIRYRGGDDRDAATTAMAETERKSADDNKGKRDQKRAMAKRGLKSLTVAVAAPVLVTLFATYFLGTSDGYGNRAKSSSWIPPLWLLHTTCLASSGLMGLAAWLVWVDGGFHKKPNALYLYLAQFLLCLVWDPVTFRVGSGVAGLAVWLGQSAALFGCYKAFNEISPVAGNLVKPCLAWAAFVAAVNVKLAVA
Outline: (§1)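 Microscale thermophoresis used His-tag labelling with RED-tris-NTA. Full-length or N-terminally truncated 10His protein from yeast was titrated against a PI(4,5)P2 concentration gradient in 50 mM Tris pH 8.0, 200 mM NaCl, 10% glycerol, 2% DDM and protease inhibitors. Laser power was 10, 20 or 40%. Values are mean ± SD of three experiments, with Kd from non-linear regression.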

AtTSPO^ΔN [3] = molecular target: T2, AtTSPO^ΔN (Arabidopsis thaliana, UniProt O82245); test: Microscale thermophoresis, PI; type: binding; settings: RED-tris-NTA label
T2 sequence (O82245 42-196): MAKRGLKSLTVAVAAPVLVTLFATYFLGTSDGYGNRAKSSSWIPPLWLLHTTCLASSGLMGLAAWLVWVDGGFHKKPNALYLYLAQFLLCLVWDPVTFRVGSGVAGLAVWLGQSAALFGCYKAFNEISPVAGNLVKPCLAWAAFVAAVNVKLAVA
Outline: as §1

AtTSPO^Nter [4] = molecular target: T3, AtTSPO^Nter (Arabidopsis thaliana, UniProt O82245); test: NMR 1H-15N HSQC titration of AtTSPO^Nter with lipids; type: binding
T3 sequence (O82245 1-49): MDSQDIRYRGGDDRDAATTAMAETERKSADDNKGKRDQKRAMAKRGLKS

full-length AtTSPO [5] = molecular target: T1, full-length AtTSPO; test: Protein-lipid overlay; type: binding
Outline: (§2)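 Lipids were spotted on nitrocellulose and air-dried 1 h: PA from CHCl3, and PI3P, PI4P and PI(4,5)P2 from 2% DDM. Commercial PIP strips were also used. Membranes were blocked in 3% BSA in TBS-Tween, incubated with purified protein in blocking buffer for 3 h at room temperature, then probed with primary and HRP secondary antibodies and developed by ECL.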

AtTSPO^Nter [6] = molecular target: T3, AtTSPO^Nter; test: Protein-lipid overlay with purified AtTSPO N-terminal peptide; type: binding
Outline: as §2

mTSPO = mTSPO (Mus musculus, UniProt P50637); test: Protein-lipid overlay with purified mouse TSPO; type: binding
Chain of mTSPO (P50637 whole entry): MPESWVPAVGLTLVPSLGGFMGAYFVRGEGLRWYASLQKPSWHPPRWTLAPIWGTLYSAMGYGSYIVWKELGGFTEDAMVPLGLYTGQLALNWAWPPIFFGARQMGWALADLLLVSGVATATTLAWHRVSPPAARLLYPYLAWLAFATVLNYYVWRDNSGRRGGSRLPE
Outline: as §2

[7] = molecular target: T4, AtTSPO-PIP2;7 interaction (Arabidopsis thaliana, UniProt O82245); test: Microscale thermophoresis of YFP-PIP2; type: binding; settings: 50 μM lipid in trans
T4 sequence (O82245 1-196): T1 sequence (O82245 1-196)
T4 sequence (P93004 1-280 partner): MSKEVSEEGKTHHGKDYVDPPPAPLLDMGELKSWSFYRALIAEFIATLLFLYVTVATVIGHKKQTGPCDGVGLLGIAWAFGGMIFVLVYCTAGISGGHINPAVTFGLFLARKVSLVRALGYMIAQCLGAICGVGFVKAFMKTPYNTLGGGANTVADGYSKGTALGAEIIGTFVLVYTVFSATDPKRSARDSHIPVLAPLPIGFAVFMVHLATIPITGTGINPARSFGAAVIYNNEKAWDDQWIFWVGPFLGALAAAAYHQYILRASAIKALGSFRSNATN
Outline: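 The aquaporin (mVenus-tagged YFP-PIP2;7) was a DDM-solubilised microsomal fraction from transgenic Arabidopsis seedlings. It was titrated against a range of AtTSPO concentrations, with 50 µM PI(4,5)P2, phosphatidylcholine, or no lipid added. Buffer was 50 mM Tris pH 8.0, 200 mM NaCl, 10% glycerol, 2% DDM. YFP was read through the green filter. Normalised data from three experiments (mean ± SD) were fitted by non-linear regression.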

full-length AtTSPO [8] = molecular target: T1, full-length AtTSPO; test: Microscale thermophoresis, phosphatidic acid titrated against full-length AtTSPO; type: binding; settings: protein labeled with NT-647-NHS, non-linear fitting
Outline: (§3)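 Microscale thermophoresis was run on a Monolith NT115. Lysine residues of yeast-derived full-length protein or bacterially expressed N-terminal peptide were labelled with NT-647-NHS. Labelled protein was titrated against a PA concentration gradient in 50 mM Tris pH 8.0, 200 mM NaCl, 10% glycerol, 2% DDM and protease inhibitors. LED power was 100%. Kd came from non-linear fitting of normalised fluorescence.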

[9] = molecular target: T5, N-terminal peptide (AtTSPO^Nter) (Arabidopsis thaliana, UniProt O82245); type: binding; settings: thermophoresis; peptide labeled with NT-647-NHS; non-linear fitting
T5 sequence (O82245 1-49): T3 sequence (O82245 1-49)
Outline: as §3

AtTSPO^ΔN [10] = molecular target: T2, AtTSPO^ΔN; test: Membrane-spotted PA gradient / PA pull-down with AtTSPO^ΔN; type: binding; settings: membrane-spotted gradient of PA
Outline: as §2

CC1=CC(=O)CC(C)(C)[C@@]1(O)/C=C/C(C)=C\C(=O)O [ABA, abscisic acid]
effect on PLC activity (PLC activity; KO TSPO seedlings): no effect | increase of PLC activity (PLC activity; OE TSPO seedlings): ~4 fold | enhancement of PLC activity compared with untreated samples (PLC activity; WT seedlings): ~20% | effect on PLC activity (PLC activity; seedlings overexpressing N-terminally truncated AtTSPO): no effect | distribution of the PI(4,5)P2 biosensor [1]: partial redistribution of the PI(4,5)P2 biosensor from the PM to the cytosol

CCCCCCCC/C=C\CCCCCCCC(=O)OC[C@H](COP(=O)(O)O[C@@H]1[C@H](O)[C@H](O)[C@@H](OP(=O)(O)O)[C@H](OP(=O)(O)O)[C@H]1O)OC(=O)CCCCCCC/C=C\CCCCCCCC [PI(4,5)P2, 1,2-dioleoyl-sn-glycero-3-phospho-(1’-myo-inositol-4’,5’-bisphosphate)]
Kd (full-length AtTSPO [2]): 2.3 ± 0.7 mM | binding to AtTSPO^ΔN (AtTSPO^ΔN [3]): no binding was observed | Kd (AtTSPO^Nter [4]): ~0.15 mM | binding to purified full-length AtTSPO (full-length AtTSPO [5]): could bind | binding to N-terminal peptide of AtTSPO (AtTSPO^Nter [6]): could bind | binding to mTSPO (mTSPO): did not bind | AtTSPO and Venus-PIP2;7 interaction [7]: clearly indicating a protein-protein interaction

PI3P
binding to purified full-length AtTSPO (full-length AtTSPO [5]): could bind | binding to N-terminal peptide of AtTSPO (AtTSPO^Nter [6]): could bind | binding to mTSPO (mTSPO): bind

PI4P
binding to purified full-length AtTSPO (full-length AtTSPO [5]): could bind | binding to N-terminal peptide of AtTSPO (AtTSPO^Nter [6]): could bind

PI5P
binding to purified full-length AtTSPO (full-length AtTSPO [5]): could bind | binding to N-terminal peptide of AtTSPO (AtTSPO^Nter [6]): could bind

PI(3,4)P2
binding to purified full-length AtTSPO (full-length AtTSPO [5]): bound all tested PIs except PI(3,4)P2

phosphatidic acid [PA]
Kd (full-length AtTSPO [8]): 2.1 mM | Kd [9]: 3.3 mM | binding to purified full-length AtTSPO (full-length AtTSPO [5]): bound | binding to AtTSPO^ΔN (AtTSPO^ΔN [10]): could not bind

phosphatidylcholine [PC]
AtTSPO and Venus-PIP2;7 interaction [7]: no interaction

phosphatidylserine [PS]
binding to purified full-length AtTSPO (full-length AtTSPO [5]): bound
